STAT3 blocker: inhibitors of IL-6 induced STAT3 signaling. U3A cells, IL-6 STAT3-luciferase reporter, luminescence; host cell line lacks STAT1. 0.89% of 190,000 active. AID 862. inhibition, % at 5.5 µM;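 active = inhibition above the mean inhibition across all screened compounds plus 3 SD, cut at about 44% in these data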
Cl transport mod: KCC2 (human) Cl- transport modulation; Q9H2X9; KCC2 cells, thallium flux FluoZin-2 fluorescence; B-score of Tl+ flux slope (higher = more flux/activation; lower = inhibition) at 10 µM; 2.2% of 190,000 active; AID 1456;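 active = thallium flux slope and its plate-corrected score both differing from the plate sample mean at a set confidence after two filtering rounds, in either direction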;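 note: slope of fluorescence scaled to starting intensity during 10 to 20 s after thallium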
Target sequence (Q9H2X9 whole entry, looked up): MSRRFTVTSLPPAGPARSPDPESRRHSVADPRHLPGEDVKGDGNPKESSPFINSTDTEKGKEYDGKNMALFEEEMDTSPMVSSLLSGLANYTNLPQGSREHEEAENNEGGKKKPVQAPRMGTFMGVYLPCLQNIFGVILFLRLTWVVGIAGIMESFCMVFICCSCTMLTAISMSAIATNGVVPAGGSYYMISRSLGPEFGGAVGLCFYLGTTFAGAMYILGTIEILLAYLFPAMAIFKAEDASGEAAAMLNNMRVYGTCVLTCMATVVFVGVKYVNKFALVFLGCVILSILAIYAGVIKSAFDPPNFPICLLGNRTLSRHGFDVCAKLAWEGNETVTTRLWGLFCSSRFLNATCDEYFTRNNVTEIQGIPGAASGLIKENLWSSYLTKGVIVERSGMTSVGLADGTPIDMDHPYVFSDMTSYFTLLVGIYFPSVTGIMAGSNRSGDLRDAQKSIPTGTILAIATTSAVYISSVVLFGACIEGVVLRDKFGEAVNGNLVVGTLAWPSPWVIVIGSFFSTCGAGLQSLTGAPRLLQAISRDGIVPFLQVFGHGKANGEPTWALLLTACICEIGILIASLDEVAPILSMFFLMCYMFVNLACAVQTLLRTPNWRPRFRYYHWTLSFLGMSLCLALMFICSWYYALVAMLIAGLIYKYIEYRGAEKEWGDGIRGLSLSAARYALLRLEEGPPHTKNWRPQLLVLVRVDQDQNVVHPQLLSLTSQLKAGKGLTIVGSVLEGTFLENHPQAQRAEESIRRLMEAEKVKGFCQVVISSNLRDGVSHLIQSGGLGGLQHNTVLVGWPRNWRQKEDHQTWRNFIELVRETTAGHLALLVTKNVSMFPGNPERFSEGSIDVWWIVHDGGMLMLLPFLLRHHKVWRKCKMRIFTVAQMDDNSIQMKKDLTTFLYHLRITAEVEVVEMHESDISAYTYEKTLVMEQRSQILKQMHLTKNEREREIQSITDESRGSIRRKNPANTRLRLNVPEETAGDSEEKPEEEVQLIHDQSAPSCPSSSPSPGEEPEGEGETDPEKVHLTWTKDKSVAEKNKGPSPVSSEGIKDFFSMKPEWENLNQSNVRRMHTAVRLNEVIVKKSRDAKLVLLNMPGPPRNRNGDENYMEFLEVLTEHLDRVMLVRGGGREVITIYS
STAT3 act: activators of IL-6 induced STAT3 signaling; U3A cells, IL-6 STAT3-luciferase reporter, luminescence; 100% = signal with IL-6 EC80 alone; activation (% of control), % at 5.6 µM; 0.91% of 190,000 active;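 active = activation above the screen-wide mean of compound activation plus 3 SD, cut at about 130% in these data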
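Test system: human U3A cells carrying STAT3-luciferase construct; control set: IL-6-only wells as 100% reference; timing: compound pre-incubation 1 h before IL-6, then 6 h stimulation at 37 °C; also added: IL-6 stimulus at 33 ng/mL final; evaluation: % activation versus median of IL-6-stimulated wells; detection: reporter luminescence signal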
HSV augment: increases HSV replication in cells; HSV replication augmentation in cells, fold increase; maximum fold increase; 0.005% of 220,000 active; AID 1956; in the data active = maximum fold increase above about 1.5; inconclusive = no clear call, values can overlap the other calls; tested in PC3 cells
STAT1 activator: increases IFN-gamma driven STAT1 reporter signal; activation (% of control), % at 5.5 µM; AID 932; 2.6% of 200,000 active; NIH 3T3 STAT1-luciferase reporter, luminescence; 100% = IFN-gamma alone, no compound;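 active = activation above the screen-wide mean activation plus 3 SD, cut at about 130% in these data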
STAT1 inh: reduces IFN-gamma driven STAT1 reporter signal | NIH 3T3 STAT1-luciferase reporter, luminescence | inhibition, % at 5.5 µM | 0.35% of 200,000 active;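 active = inhibition above a set limit, the mean inhibition across all tested compounds plus 3 SD, cut at about 34% in these data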
KCC2 secondary: confirmation of human KCC2 transport modulators | shares compounds with Cl transport mod | HEK293-KCC2, thallium flux, FluoZin2 fluorescence; active compounds read high | normalised thallium flux (F/F0 slope) at 10 µM | 15% of 3,700 active;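 active = thallium flux slope above the same plate's solvent-only control mean plus 3 SD; inconclusive = the two replicate wells disagree; inactive = no significant difference from solvent-only control wells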
KCC2 bumet counter: thallium flux persisting under bumetanide in KCC2 cells, counter-screen secondary assay; shares compounds with Cl transport mod; 49% of 3,700 active; AID 1714; normalized thallium flux at 10 µM; HEK293-KCC2 + bumetanide/ouabain, thallium flux FluoZin2; active compounds read high;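 active = thallium entry rate above the same plate's blocked-transporter control wells by more than 3 SD; inconclusive = the two repeat wells disagree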;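 note: raw slope of fluorescence over initial fluorescence between 10 and 20 s after thallium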
KCC2 secondary2: KCC2 (human) modulation, second secondary assay; HEK293-KCC2, thallium flux FluoZin2 fluorescence; actives lie on both sides; F/F0 rise rate, 10–20 s post-thallium; shares compounds with Cl transport mod; normalized thallium flux at 10 µM; 23% of 3,700 active; AID 1715;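 active = thallium flux slope more than 3 SD above or below the plate's solvent-only control mean, mostly below; inconclusive = the two repeat wells disagreed; inactive = no significant shift from solvent-only controls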
HEK293 Tl flux: parental HEK flux effect, counter-screen; AID 1716; HEK293 parental cells, thallium flux FluoZin2, ouabain; baseline-ratio fluorescence slope, 10–20 s after thallium; thallium flux rate (normalised fluorescence) at 10 µM; 46% of 3,700 active; shares compounds with Cl transport mod;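 active = thallium flux rate significantly above the same plate's solvent-only control wells, beyond their mean plus 3 SD; inconclusive = the two replicate wells gave conflicting results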
KCC2 retest ouab: KCC2 (human) modulation, ouabain retest. raw Tl+ flux slope (below DMSO = inhibition, above = activation) at 10 µM. AID 1717. HEK293-KCC2, thallium flux FluoZin2 fluorescence; bidirectional: low = inhibitor, high = activator. shares compounds with Cl transport mod. 48% of 3,700 active;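 active = thallium flux slope beyond 3 SD from same-plate DMSO control mean in most replicates, usually higher, sometimes lower; inconclusive = repeat tests gave conflicting results; inactive = no significant difference from controls in most replicates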;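 note: slope of initial-normalized fluorescence between seconds 10 and 20 after thallium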
HEK counter2: parental HEK flux effect, counter-screen 2 | thallium flux slope at 10 µM | shares compounds with Cl transport mod | HEK293 parental, thallium flux FluoZin-2 fluorescence slope | 33% of 3,700 active;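 active = thallium flux slope above the same plate's solvent-control mean plus 3 SD in both duplicate wells; inconclusive = duplicate wells that disagreed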;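 note: run without ouabain in cells lacking the KCC2 cotransporter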
Large screens that a line does not name were inactive (follow-up assays come after a bar, where shown). Shown are actives, neighbours in structure and some others; about 5.5% of the full set was active somewhere.

CCn1c(COc2cccc(C)c2C)nnc1SCC(=O)N1CCN(c2ccc(OC)cc2)CC1	none (no result: Cl transport mod)
Nc1cc(-c2nn[nH]n2)ccc1F	none (no result: Cl transport mod)
Cc1cc(NC(=O)c2ccc(C)s2)n(-c2ccccc2)n1	none
Cc1cc(-c2nnc(SCC(=O)NC3CCCC3)o2)no1	Cl transport mod 7.14 | KCC2 secondary inactive | KCC2 bumet counter inactive | KCC2 secondary2 inactive | HEK293 Tl flux inactive | KCC2 retest ouab inactive | HEK counter2 inactive
Cc1ccc(OCCN2CCN(C(=O)CCC(=O)Nc3nnc(C)s3)CC2)cc1	none
CC(C)N1C(=O)C2C(C(=O)NCc3ccccc3)C3C=CC2(O3)C1C(=O)NC(C)(C)C (centres undefined)	Cl transport mod 2.8 | KCC2 secondary inactive | KCC2 bumet counter inactive | KCC2 secondary2 inactive | HEK293 Tl flux inactive | KCC2 retest ouab inactive | HEK counter2 inactive
Cc1ccc(NC(=O)CN(Cc2ccccc2)S(C)(=O)=O)cc1C	none
O=C(NCc1ccccc1)c1nc2c(nnn2Cc2cccc(Cl)c2)c(=O)[nH]1	Cl transport mod -5.1 | KCC2 secondary inactive | KCC2 bumet counter inactive | KCC2 secondary2 0.024 | HEK293 Tl flux 0.0063 | KCC2 retest ouab 0.013 | HEK counter2 inconclusive
Cc1cc(-c2nc3cccnc3s2)ccc1NS(=O)(=O)c1ccc2c(c1)OCCO2	Cl transport mod -3.9 | KCC2 secondary inactive | KCC2 bumet counter inactive | KCC2 secondary2 inactive | HEK293 Tl flux inactive | KCC2 retest ouab inactive | HEK counter2 inactive
O=C(Nc1nc2ccc(S(=O)(=O)N3CCCCC3)cc2s1)c1ccncc1	Cl transport mod -6.23 | KCC2 secondary inactive | KCC2 bumet counter inactive | KCC2 secondary2 inactive | HEK293 Tl flux inactive | KCC2 retest ouab inactive | HEK counter2 inactive
COc1cc(OC)c(C(=O)Nc2cccc(C(C)=O)c2)cc1OC	none
CC(C)OC(=O)c1cc2c(ccn2C)n1CC(=O)N1CCC(Cc2ccccc2)CC1	Cl transport mod -5.7 | KCC2 secondary inactive | KCC2 bumet counter inactive | KCC2 secondary2 0.024 | HEK293 Tl flux inconclusive | KCC2 retest ouab 0.014 | HEK counter2 inactive
O=C(Oc1c(Cl)cc(Cl)c2cccnc12)c1cccs1	Cl transport mod 3 | KCC2 secondary inactive | KCC2 bumet counter 0.0299 | KCC2 secondary2 inactive | HEK293 Tl flux 0.0158 | KCC2 retest ouab 0.0351 | HEK counter2 inconclusive
FC(F)(F)c1ccccc1NC(=S)N/N=C1\CC2CC=CC12 (centres undefined)	Cl transport mod 13 | KCC2 secondary inconclusive | KCC2 bumet counter 0.037 | KCC2 secondary2 0.04 | HEK293 Tl flux 0.02 | KCC2 retest ouab 0.029 | HEK counter2 0.023
CCS(=O)(=O)N1CCC(C(=O)N2CCN(Cc3ccccc3)CC2)CC1	none
S=c1[nH]nc(CSCCOc2ccc(Cl)cc2Cl)o1	Cl transport mod 162 (no result: STAT3 blocker, STAT3 act, STAT1 activator, STAT1 inh) | KCC2 secondary inactive | KCC2 bumet counter 0.0565 | KCC2 secondary2 inconclusive | HEK293 Tl flux 0.0331 | KCC2 retest ouab 0.0559 | HEK counter2 inactive
O=C(CSc1ccccc1C(=O)O)NCc1ccccc1	none
CCOC(=O)c1c(=O)n(O)c2ccc(OC)cc2[n+]1[O-]	HSV augment inconclusive
Cc1ccc2c(c1)c(N=NC(N)=S)c(O)n2Cc1ccccc1	Cl transport mod 4.3 | KCC2 secondary inactive | KCC2 bumet counter 0.0075 | KCC2 secondary2 inactive | HEK293 Tl flux 0.011 | KCC2 retest ouab inactive | HEK counter2 0.014
COc1ccc(C(C)=O)cc1CSc1nnc(Nc2ccccc2)s1	none
CC(C)(C)c1ccc(/C=N/NC(=S)Nc2cccnc2)cc1	Cl transport mod 12 | KCC2 secondary inactive | KCC2 bumet counter 0.032 | KCC2 secondary2 inactive | HEK293 Tl flux 0.012 | KCC2 retest ouab inconclusive | HEK counter2 0.011
S=c1[nH]nc(CSCCOc2ccccc2)o1	none (no result: STAT3 blocker, STAT3 act, STAT1 activator, STAT1 inh)
Cc1ccc(C)c(S(=O)(=O)NCc2ccc(C(=O)NCc3ccccn3)cc2)c1	none
Cn1c(SCc2ccccc2)nnc1-c1cccs1	none
Cc1cc(NC(=O)CSc2ncnc3sc(C)c(C)c23)no1	none
O=C(CSc1nnc(-c2cccs2)n1CC1CCCO1)c1cc2ccccc2o1 (centres undefined)	Cl transport mod -3.28 (no result: HSV augment) | KCC2 secondary inactive | KCC2 bumet counter inactive | KCC2 secondary2 inactive | HEK293 Tl flux inactive | KCC2 retest ouab inactive | HEK counter2 inactive
COc1ccc(CCNC(=S)NC(=O)c2cccc(Cl)c2)cc1OC	Cl transport mod 4.5 (no result: STAT3 blocker, STAT3 act, STAT1 activator, STAT1 inh) | KCC2 secondary inactive | KCC2 bumet counter 0.032 | KCC2 secondary2 inactive | HEK293 Tl flux 0.012 | KCC2 retest ouab inactive | HEK counter2 inconclusive
Oc1c(N=NC(=S)Nc2ccccc2F)c2ccccc2n1Cc1ccc(F)cc1	Cl transport mod 8.3 | KCC2 secondary inactive | KCC2 bumet counter 0.03 | KCC2 secondary2 inactive | HEK293 Tl flux 0.013 | KCC2 retest ouab inactive | HEK counter2 0.014
C/C(=N/OCO/N=C(\C)c1ccccc1)c1ccccc1	none
CC(C)CN(CC(C)C)C(=O)Nc1ccccc1F	none
NC(=O)COc1cccc2cccnc12	none
COc1cccc2cc(-c3nnc(SCC(=O)Nc4nc(C)cs4)n3C)oc12	Cl transport mod -2.96 | KCC2 secondary inactive | KCC2 bumet counter inactive | KCC2 secondary2 inactive | HEK293 Tl flux inactive | KCC2 retest ouab inactive | HEK counter2 inactive
